# MEKK3 PB1 HTS – MEKK3-MEK5 PB1 interaction, increase or decrease | hit rate 1.4% among 290,000 | binding response (% of control), % at 10 µM | bead-based flow cytometry, Alexa488-MEK5 binding to MEKK3; actives lie on both sides; 0 = blocked by unlabeled MEK5, 100 = vehicle;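 active = binding response more than 3 SD above or below the average of its plate-row segment, actives on both sides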;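 also: Alexa488 bead fluorescence after subtracting the streptavidin-only scavenger bead signal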
# Target sequence (Q99759 whole entry, looked up): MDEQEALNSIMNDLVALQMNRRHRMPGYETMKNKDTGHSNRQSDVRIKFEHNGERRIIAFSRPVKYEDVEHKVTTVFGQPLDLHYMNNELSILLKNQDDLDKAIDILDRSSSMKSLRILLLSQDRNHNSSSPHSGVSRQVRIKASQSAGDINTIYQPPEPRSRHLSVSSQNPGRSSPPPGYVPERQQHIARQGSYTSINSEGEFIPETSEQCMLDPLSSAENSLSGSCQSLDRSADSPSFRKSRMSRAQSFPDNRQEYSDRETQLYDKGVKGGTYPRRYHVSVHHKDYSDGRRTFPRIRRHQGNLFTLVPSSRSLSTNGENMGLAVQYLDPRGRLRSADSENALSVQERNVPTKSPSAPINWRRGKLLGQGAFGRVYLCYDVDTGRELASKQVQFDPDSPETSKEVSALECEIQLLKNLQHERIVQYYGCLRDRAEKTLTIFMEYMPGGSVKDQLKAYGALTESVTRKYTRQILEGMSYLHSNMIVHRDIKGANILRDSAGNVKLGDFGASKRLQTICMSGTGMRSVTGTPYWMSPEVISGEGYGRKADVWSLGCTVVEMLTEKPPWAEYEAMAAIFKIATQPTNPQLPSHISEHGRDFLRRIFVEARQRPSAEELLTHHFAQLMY
# MEKK2 mut-MEK5 – signal of MEK5 binding to mutant human MEKK2 PB1 domain; hit rate 0.35% among 290,000; percent response, % at 10 µM; bead flow cytometry, Alexa488-MEK5 binding to MEKK2 mutant; in the data active = percent response above about 24%, passing the limit was not always enough
# Lipid droplet – hepatic lipid droplet formation modulation; AML12 mouse hepatocytes, oleate lipid droplets, BODIPY imaging; inhibition, % at 6.5 µM; hit rate 0.4% among 240,000;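 active = lipid droplet intensity inhibited by at least 50%, with more than 500 cells counted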
#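 System: AML12 hepatocytes (mouse). Probe or stimulus: oleic acid at 100 µM to induce lipid droplet formation. Times: overnight treatment with compound plus oleate. Detection: Image-based BODIPY and DAPI two-channel analysis. Evaluation: percent inhibition of filter-corrected integrated lipid droplet intensity per well.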
# MEKK2 WT-MEK5 – raises or lowers MEK5 binding to wildtype human MEKK2 PB1 domain | Q9Y2U5 | bead flow cytometry, Alexa488-MEK5 binding to MEKK2 WT; actives lie on both sides | binding response (% of control), % at 10 µM | hit rate 1.1% among 290,000 | AID 1531; in the data active = binding response below about 67% or above about 130%
# MEKK2wt confirm – raises or lowers MEK5 binding to wildtype human MEKK2, retest; shares compounds with MEKK3 PB1 HTS; bead flow cytometry, Alexa488-MEK5 binding to MEKK2 WT; actives lie on both sides; binding response (% of control), % at 10 µM; hit rate 2.4% among 5,900; AID 1892; in the data active = binding response below about 16% or above about 210%; inactive = in between
# MEKK2mut confirm – signal of MEK5 binding to mutant human MEKK2, retest; shares compounds with MEKK3 PB1 HTS; bead flow cytometry, Alexa488-MEK5 binding to MEKK2 mutant; percent response, % at 10 µM; hit rate 2% among 5,900; AID 1893; in the data active = percent response mostly above about 71%, no sharp cut-off; inactive = mostly below about 38%;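 also: higher means compound restores mutant binding toward wildtype level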
# MEKK3 confirm – confirmation of inhibitors of MEK5 binding to human MEKK3; shares compounds with MEKK3 PB1 HTS; bead flow cytometry, Alexa488-MEK5 binding to MEKK3; stronger effect = lower value; binding response (% of control), % at 10 µM; hit rate 1.8% among 5,900;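 active = binding response below 72% of control, or above a set upper limit, though filed actives all read lower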;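 also: 100% = DMSO only wells and 0% = binding blocked by excess unlabeled MEK5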
# The depositor's hits bear a star; . = not tested or not shown; [ ] = another dose, or the depositor's remark. In the library only some 2.6% were active in any assay of this set; here they are far more common.
SMILES,MEKK3 PB1 HTS,MEKK2 mut-MEK5,Lipid droplet,MEKK2 WT-MEK5,MEKK2wt confirm,MEKK2mut confirm,MEKK3 confirm
CCC(Cc1ccccc1)NS(=O)(=O)c1ccc2c(c1)NC(=O)CO2 (stereo not drawn),97,0,-1,95,.,.,.
CCOC(=O)c1ccc(NC(=O)Cn2nnc(-c3ccc(F)cc3)n2)cc1,100,-3,8,93,.,.,.
COc1ccc(C(=O)CSc2n[nH]c(C)n2)cc1[N+](=O)[O-],46*[inhibitor],-14,14,59,104,1,101
CCOc1ccccc1C(=O)N[C@H](C(=O)Nc1nc2c(s1)CCCC2)C(C)C,137*,1,31,101,97,-2,102
COc1cc(OC)c2c(c1)C(=O)OC2,131*,0,4,106,99,2,99
COc1ccc(NC(=O)N2CCN(c3ccc([N+](=O)[O-])cc3)CC2)cc1,101,-9,4,91,.,.,.
Cc1ccc(/C=N/n2nnnc2N)cc1[N+](=O)[O-],128*,10,.,126,103,0,103
CCCCN1C(=O)C2(OCCCO2)c2cccc(C)c21,98,3,5,101,.,.,.
O=C(NCC1CCCC(CNC(=O)Nc2ccc(Cl)cn2)C1)Nc1ccc(Cl)cn1 (stereo not drawn),106,5,-4,94,.,.,.
CCN(C(=O)COC(=O)CNS(=O)(=O)c1ccccc1)c1ccccc1,107,0,36,99,.,.,.
COc1cccc(N2CCN(C(=O)c3oc4ccccc4c3NC(=O)CCc3cc(OC)no3)CC2)c1,102,0,12,101,.,.,.
O=C(Nc1cccc(CNCCc2c[nH]c3ccccc23)c1)c1ccccc1Cl,110,32*,-17,150*,133,11,103
CCOc1ccc(CNCCNC(=O)c2nonc2N)cc1,106,-1,1,100,.,.,.
CCc1ccc(C2=Nn3c(nnc3-c3cccs3)SC2)cc1,126*,5,.,119,95,-2,100
CSc1cccc(NC(=O)C2CCN(C(=O)c3ccccc3C)CC2)c1,151*,1,10,108,96,-12,96
Cc1nc(C)n(CC(O)COc2ccc3c(c2)CCC3)n1 (stereo not drawn),96,1,-4,101,.,.,.
O=C(N/N=C/c1c(O)n(-c2ccccc2Cl)c(=O)c2ccccc12)C1COc2ccccc2O1 (stereo not drawn),137*,0,-1,103,100,-1,102
CCc1ccc(-c2cn(-c3nc(C)cc(C)n3)c(=N)o2)cc1,104,1,27,103,.,.,.
Cc1ccccc1OCC(O)CN1CCN(CCN2C(=O)c3cccc4cccc(c34)C2=O)CC1 (stereo not drawn),137*,1,-25,111,132,15,106
COc1ccc(C(=O)/C=C/c2cn(CN3CCN(C)CC3)c3ccccc23)cc1,.,.,14,.,.,.,.
COc1ccc(Cl)cc1NC(=O)c1cc(-c2ccccc2O)n[nH]1,103,-2,1,105,.,.,.
CCN(CC#CCC1(O)c2ccccc2-c2ccccc21)CCO,77*[inhibitor],-13,.,84,95,-6,98
O=C(O)c1cccc(N2C(=O)c3cccc(Oc4ccc(Cl)cc4)c3C2=O)c1,131*,-1,-16,101,93,-6,96
Cc1ccc(N(C(=O)c2csnn2)C(C(=O)NC2CCCCC2)c2ccco2)cc1 (stereo not drawn),98,-6,-1,93,.,.,.
COc1ccc(C(=O)N[C@H](C(=O)Nc2nc3c(s2)CCCC3)C(C)C)cc1,96,-2,-17,96,.,.,.
SMILES,MEKK3 PB1 HTS,MEKK2 mut-MEK5,Lipid droplet,MEKK2 WT-MEK5,MEKK2wt confirm,MEKK2mut confirm,MEKK3 confirm
N#Cc1c(SCC(=O)Nc2ccccc2)nsc1SCC(=O)Nc1ccccc1,98,-3,4,97,.,.,.
CC1CN(Cc2cc(=O)[nH]c(C3CC3)n2)CC(C)O1 (stereo not drawn),2.0*[inhibitor],-16,-9,3.0*[inhibitor],106,5,103
COC(=O)C1=C(C(=O)OC)[C@@H]2N(C)c3ccc(OC)cc3[C@@]23C[C@@H](C(=O)OC)N(C(=O)c2cccs2)C3=N1,98,-8,-9,93,.,.,.
Cc1ccc(-n2c(C)cc(C3N=C(N)Nc4nc5ccccc5n43)c2C)c(C)c1 (stereo not drawn),110,28*,-22,134*,151,56,108
CC(C)(C)C1CCC(OC(=O)CN2CCCCC2)CC1 (stereo not drawn),102,3,-11,101,.,.,.
Cc1ccc(C(=O)N/C(=C\C=C\c2ccccc2)C(=O)NCc2ccco2)cc1,146*,0,-49,107,96,-5,101
CC1=C/C(=C\c2ccc(Br)o2)C(=O)O1,99,0,-5,114,.,.,.
COc1ccccc1CNC(=O)c1ccc2ccccc2n1,99,2,-7,95,.,.,.
CCOC(=O)c1c(CSC(=N)N)n(-c2ccccc2)c2cc(Br)c(OC(C)=O)cc12,102,22,37,143*,169,48,112
C=CCSC1=NNC(c2ccc(C(C)(C)C)cc2)=NN1,100,7,3,100,.,.,.
CCOC(=O)c1sc2nc(CSc3ccccc3)nc(NCCN(C)C)c2c1C,110,40,6,176*,145,32,104
CCN(CC)c1ccc(/C=N/NC(=O)c2nnn(-c3nonc3N)c2C(C)C)c(O)c1,2.0*[inhibitor],-20,-53,1.0*[inhibitor],105,-2,102
Cc1ccc(OCC(=O)N2CCN(C(=O)CCC3CCCC3)CC2)cc1,108,7,-2,112,.,.,.
C/C(=N\NC(=O)COc1cc(C)cc(C)c1)c1cccc(NC(=O)C2CCC2)c1,104,6,0,107,.,.,.
Cn1c(NCc2ccco2)nc2ccccc21,16*[inhibitor],-22,-7,25*[inhibitor],110,15,113
CCN(CC)C(=O)c1c([N+](=O)[O-])c(C(C)(C)C)nn1C,140*,1,-13,111,104,1,106
O=C(/C=C/c1cc[n+](CC(=O)c2ccc3cccc4c3c2CC4)cc1)c1ccc2cccc3c2c1CC3,70*[inhibitor],13,6,102,152,32,93
Cc1cccc(CSc2nnc(CCCCCNC(=O)OC(C)(C)C)o2)c1,138*,30,-9,118,109,6,105
C#CCOCCOCCOCCNc1nc(N2CCN(C(=O)[C@H](CCC(=O)O)n3cc(C(N)Cc4ccc(O)cc4)nn3)CC2)nc(N2CCN(C(=O)[C@H](Cc3cc4ccccc4[nH]3)n3cc(C(N)CC(C)C)nn3)CC2)n1 (stereo partly drawn),107,29,-8,145*,120,8,102
C=CCNC(=S)/N=c1/ccccn1CCC,75*[inhibitor],-31,6,82,107,3,101

# Bioassay records: PubChem BioAssay, several laboratories
